Assay outcomes from PubChem.
Only some compounds are listed: those with a hit (about 3.5% of all), similar ones and a draw of the others.
RGS4 inh – inhibitors of human RGS4; P49798; HEK293 M3R/RGS4 inducible, Fluo-4 calcium flux; active compounds read high; triggered by carbachol at its EC20; B-score at 10 µM; 310,000 compounds, 0.45% hits;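 active = B-score, a plate-corrected calcium signal, over three deviations above library mean, with baseline fluorescence within five deviations of library mean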;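 note: RGS4 expression induced by doxycycline in cells with stable M3 receptor; B-score is computed from the integrated fluorescence ratio over baseline after carbachol; higher B-score means a larger calcium signal and so more RGS4 inhibition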
Target sequence (P49798 whole entry, looked up): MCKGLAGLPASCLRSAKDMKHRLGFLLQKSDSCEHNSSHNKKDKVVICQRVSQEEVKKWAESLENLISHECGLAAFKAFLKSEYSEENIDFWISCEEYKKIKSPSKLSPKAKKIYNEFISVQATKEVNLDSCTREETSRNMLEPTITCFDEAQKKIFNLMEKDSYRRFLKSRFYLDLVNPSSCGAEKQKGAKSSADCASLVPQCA
MrgX1 PAM – human MrgX1 positive allosteric modulation, primary screen. Q96LB2. MrgX1-HEK293, Fluo-4 calcium flux, FDSS; active compounds read high. B-score at 10 µM. 310,000 compounds, 0.63% hits;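 active = plate-corrected calcium response at least 3 library SD above typical, normal starting fluorescence, not activating the receptor alone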;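 note: compound read alongside a low EC10 to EC30 dose of BAM8-22 agonist; peak minus trough fluorescence over baseline measured at the second addition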
Target sequence (Q96LB2 whole entry, looked up): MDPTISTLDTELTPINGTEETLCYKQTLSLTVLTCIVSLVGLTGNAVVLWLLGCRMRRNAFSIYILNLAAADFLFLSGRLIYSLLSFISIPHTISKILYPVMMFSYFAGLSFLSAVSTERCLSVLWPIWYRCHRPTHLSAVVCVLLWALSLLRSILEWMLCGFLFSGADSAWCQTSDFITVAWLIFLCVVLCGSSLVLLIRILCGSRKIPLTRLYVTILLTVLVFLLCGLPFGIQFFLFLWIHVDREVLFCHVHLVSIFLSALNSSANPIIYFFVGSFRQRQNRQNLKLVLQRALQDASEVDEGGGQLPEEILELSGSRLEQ
MrgX1 agonist – agonists of human MrgX1 receptor. MrgX1-HEK293 cells, Fluo-4 calcium fluorescence, agonist mode; active compounds read high. B-score at 10 µM. Q96LB2. 310,000 compounds, 0.44% hits. AID 588627;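 active = calcium response B-score plate-corrected fluorescence ratio at least 3 library SD, with starting fluorescence B-score inside 5 SD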
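times = overnight plating, then 30 min 37 °C plus 30 min room-temperature dye loading | assay system = stable human MrgX1 HEK293 cell line | input = fifteen thousand cells per well | signal = kinetic calcium dye fluorescence, Fluo-4 NW | dosing = compound delivered in addition one of three | read-out = B-scored fluorescence response ratio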
MrgX1 antagonist – blocks BAM8-22 activation of human MrgX1 receptor | MRGX1-HEK293 calcium flux, Fluo-4, BAM8-22 antagonism; active compounds read low | 310,000 compounds, 1.3% hits | B-score at 10 µM | AID 588676;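 active = calcium-response B-score plate-corrected more than 3 library SD below zero, starting fluorescence within 5 deviations, no agonist response on first addition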;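 note: peak minus trough fluorescence over baseline after final BAM8-22 challenge near maximal dose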
RGS4 pot – RGS4 potentiation or activation; HEK293 M3R/inducible RGS4, carbachol calcium flux Fluo4; active compounds read low; B-score at 10 µM; 310,000 compounds, 0.92% hits;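 active = B-score of the integrated calcium signal more than 4 SD below the library mean, with starting fluorescence not abnormally high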;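 note: negative B-score means reduced calcium response which marks RGS4 activation or potentiation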
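Material: Inducible-RGS4 HEK293 cells carrying M3 receptor; also added: carbachol at ECmax as muscarinic agonist stimulus; incubation: compound preincubation 20 min at room temperature before agonist; signal: Fluo4-AM (2 µM) calcium-flux fluorescence, kinetic read; measure: integrated calcium ratio converted to B score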
MrgX1 ant reconf – reconfirmed antagonist of human MrgX1 receptor signaling. shares compounds with MrgX1 antagonist. MrgX1-HEK293, BAM8-22 calcium flux, Fluo-4; active compounds read low. remaining BAM8-22 calcium response % of control (active compounds read low), % at 10 µM. 2,300 compounds, 19% hits. AID 602420;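 active = remaining agonist calcium response no higher than 100% minus 3 SD of agonist-only control wells, with starting fluorescence near control levels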;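 note: agonist BAM8-22 given at a near maximal EC90 to ECmax level; peak minus minimum fluorescence divided by baseline after agonist addition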
HEK293 Ca flux – counter-screen for MrgX1 antagonists: effect in parental HEK293 cells. shares compounds with MrgX1 antagonist. Fluo-4 calcium fluorescence, FDSS. fluorescence ratio F(max-min)/F0 at 10 µM. 4,000 compounds, 2% hits;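 active = duplicate-averaged calcium fluorescence ratio at least three times the standard deviation of buffer wells, a nonspecific response in parental cells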
HEK293 Ca counter – activity in parental HEK293 cells without MrgX1; shares compounds with MrgX1 antagonist; parental HEK293 calcium flux, Fluo-4 fluorescence ratio; active compounds read high; fluorescence ratio F(max-min)/F0 at 10 µM; 4,000 compounds, 0.4% hits; AID 624114;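 active = calcium fluorescence ratio, averaged over duplicates, at least 3 SD of the buffer-well ratio, meaning a nonspecific response in receptor-free cells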;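 note: untransfected parental HEK293 lacking MrgX1 used as counterscreen for MrgX1 allosteric activators; fluorescence change taken during the second addition on a kinetic imager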
HEK293 Ca cntr2 – counter-screen for MrgX1 activators: effect in parental HEK293 cells | Fluo-4 calcium fluorescence (FDSS); active compounds read high | AID 624115 | fluorescence ratio F(max-min)/F0 at 10 µM | shares compounds with MrgX1 antagonist | 4,000 compounds, 8.7% hits;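 active = calcium fluorescence ratio at least three times the spread of buffer wells, meaning a non-specific response in parental cells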
Of the large screens only hits and unclear results are named; the others gave an inactive call (follow-up assays come after a bar, where shown).

COc1ccc(/C=C/C(=O)C(C)(C)C)cc1OC	none
Cc1ccc(S(=O)(=O)NC(=O)c2ccccc2)cc1C(C)C	MrgX1 antagonist -8.1 | MrgX1 ant reconf inactive | HEK293 Ca flux inactive | HEK293 Ca counter inactive | HEK293 Ca cntr2 inactive
CC(Oc1ccc(Br)cc1)C(=O)Nc1ccc(S(=O)(=O)N(C)C2CCN(C)CC2)cc1 (stereo not drawn)	MrgX1 antagonist -16.4 | MrgX1 ant reconf inactive | HEK293 Ca flux inactive | HEK293 Ca counter inactive | HEK293 Ca cntr2 48.5
Cc1ccc(OCC(=O)Nc2ccc3c(c2)C(=O)NC3=O)c(C)c1	none
COc1cc2cc(CN(Cc3nnnn3Cc3ccco3)C3CCCCC3)c(=O)[nH]c2cc1OC	none
Cc1ccc(NC(=O)CN(C)C(=O)c2n[nH]c(=O)c3ccccc23)cc1	none
CSc1nc(-c2ccco2)cc(C(F)(F)F)c1C#N	none
CC(/C=C1\SC(=S)N(C(C(=O)O)c2ccccc2)C1=O)=C\c1ccccc1 (stereo not drawn)	MrgX1 antagonist -14.3, RGS4 pot -7.36 | MrgX1 ant reconf inactive | HEK293 Ca flux inactive | HEK293 Ca counter inactive | HEK293 Ca cntr2 inactive
COc1ccccc1CNC(=O)[C@@H]1CCCN1S(=O)(=O)c1ccc(C)cc1	MrgX1 antagonist -6.65 | MrgX1 ant reconf inactive | HEK293 Ca flux inactive | HEK293 Ca counter inactive | HEK293 Ca cntr2 inactive
COc1ccc(N(CC(=O)NCc2ccccc2)S(=O)(=O)c2c(C)nn(C)c2C)cc1	MrgX1 antagonist -6.56 | MrgX1 ant reconf inactive | HEK293 Ca flux inactive | HEK293 Ca counter inactive | HEK293 Ca cntr2 inactive
Cc1cc(=O)[nH]c(SCC(=O)NCCC2=CCCCC2)n1	none
CCC(=O)N/N=C/c1ccc(-c2ccc([N+](=O)[O-])cc2)o1	none
O=C(O)c1ccc(N/N=C/c2cn(Cc3ccc(F)cc3)c3ccccc23)cc1	none
Cc1ccc(/C=C2\C(=O)ON=C2c2ccccc2)o1	none
CC(C)(C)C(=O)NC(=S)Nc1ccc(F)cc1	none
COCc1cc(N2CCOCC2)nc(-c2ccccc2)n1	none
N#Cc1ccccc1S(=O)(=O)N1CCN(CC(=O)NC(=O)NC2CCCCC2)CC1	MrgX1 antagonist -6.33 | MrgX1 ant reconf inactive | HEK293 Ca flux inactive | HEK293 Ca counter inactive | HEK293 Ca cntr2 inactive
COc1cc2c(cc1OC)CN(C(=O)c1ccc(OC)c(S(=O)(=O)N3CCOCC3)c1)CC2	MrgX1 antagonist -5.14 | MrgX1 ant reconf inactive | HEK293 Ca flux inactive | HEK293 Ca counter inactive | HEK293 Ca cntr2 inactive
COc1ccc(C(=O)Nc2ccc(-c3ccc(C)o3)cc2)cc1S(=O)(=O)N1CCOCC1	none
CSc1ccc(S(=O)(=O)NCCCOC(C)C)cc1	none
Cc1ccc(-n2c(-c3ccc(Br)cc3)c[n+]3c2CCc2ccc4cccnc4c2-3)cc1	MrgX1 antagonist -10.9 | MrgX1 ant reconf 18.7% | HEK293 Ca flux inactive | HEK293 Ca counter inactive | HEK293 Ca cntr2 inactive
Cc1ccc(Nc2nc(NCCO)c3ccccc3n2)cc1C	MrgX1 antagonist -6.1 | MrgX1 ant reconf 78% | HEK293 Ca flux inactive | HEK293 Ca counter inactive | HEK293 Ca cntr2 inactive
COc1ccc2nc(-n3c(C)ccc3C)sc2c1	MrgX1 antagonist -5.99 | MrgX1 ant reconf inactive | HEK293 Ca flux inactive | HEK293 Ca counter inactive | HEK293 Ca cntr2 inactive
Cn1c(SCC(=O)NC(=O)NCc2ccco2)nnc1C(F)(F)F	none
CC(C)CNC(=S)NC(=O)c1ccc(Cl)cc1Cl	none
Nc1ncnc2c1ncn2C1O[C@H](CO)[C@@H](O)[C@@H]1O (stereo partly drawn)	none (no result: RGS4 inh, RGS4 pot)
COc1ccc(CNC(=O)C(c2ccco2)N(Cc2cccs2)C(=O)Cc2cccs2)cc1 (stereo not drawn)	none
CC(C)N(CC#CCC1(O)c2ccccc2-c2ccccc21)CCO	MrgX1 antagonist -6 | MrgX1 ant reconf inactive | HEK293 Ca flux inactive | HEK293 Ca counter inactive | HEK293 Ca cntr2 inactive
Cc1occc1C(=O)N/N=C/c1cccs1	MrgX1 antagonist -10.3 | MrgX1 ant reconf 83.3% | HEK293 Ca flux inactive | HEK293 Ca counter inactive | HEK293 Ca cntr2 inactive
CC1(C)CC(=O)C(C=Nc2cc(C(=O)c3ccccc3)ccc2N)=C(O)C1	MrgX1 antagonist -6.79 | MrgX1 ant reconf 73.4% | HEK293 Ca flux inactive | HEK293 Ca counter inactive | HEK293 Ca cntr2 inactive
C=CCn1c(SCC(=O)Nc2cc(C)on2)nnc1C1COc2ccccc2O1 (stereo not drawn)	MrgX1 antagonist -6.14 | MrgX1 ant reconf 85.5% | HEK293 Ca flux inactive | HEK293 Ca counter inactive | HEK293 Ca cntr2 inactive
Cc1cccc(CN2C(=O)/C(=C\c3ccc(C(=O)NCCCN4CCN(C)CC4)cc3)Oc3ccccc32)c1	none
CC(/C=C/c1ccccc1)=N/NC(=O)CCC(=O)Nc1ccccc1C	none
O=C(COC(=O)c1cccnc1Nc1ccccc1F)NCCN1C(=O)CSC1=O	MrgX1 antagonist -12.3 | MrgX1 ant reconf inactive | HEK293 Ca flux inactive | HEK293 Ca counter inactive | HEK293 Ca cntr2 inactive
COc1ccccc1N=Cc1c(C)c(C#N)c2[nH]c3ccccc3n2c1=O	MrgX1 antagonist -6.2 | MrgX1 ant reconf inactive | HEK293 Ca flux inactive | HEK293 Ca counter inactive | HEK293 Ca cntr2 inactive
CCOc1cc(CNCc2ccccc2)ccc1OCc1ccc(Cl)cc1	none
CCOC(=O)N1CCN(C(=O)c2cc(COc3ccc(OC)cc3Cl)on2)CC1	none
O=C(COC(=O)c1cccs1)c1ccc2ccccc2c1	MrgX1 antagonist -5.6 | MrgX1 ant reconf inactive | HEK293 Ca flux inactive | HEK293 Ca counter inactive | HEK293 Ca cntr2 inactive
Cc1[nH]c2ccccc2c1SCCN	MrgX1 antagonist -7.5 | MrgX1 ant reconf inactive | HEK293 Ca flux inactive | HEK293 Ca counter inactive | HEK293 Ca cntr2 inactive
O=C(c1nc2nc(-c3ccc(Cl)cc3)cc(C(F)(F)F)n2n1)N1CCOCC1	none
CCOc1ccc(-n2nc3c(SCCN4CCCC4)nnc(C)c3c2C)cc1	MrgX1 antagonist -4.7 | MrgX1 ant reconf inactive | HEK293 Ca flux inactive | HEK293 Ca counter inactive | HEK293 Ca cntr2 inactive
COc1ccc(CCN2CCCn3c2nc2c3c(=O)n(CC(C)C)c(=O)n2C)cc1OC	MrgX1 antagonist -6.1 | MrgX1 ant reconf 68% | HEK293 Ca flux inactive | HEK293 Ca counter inactive | HEK293 Ca cntr2 inactive
CC(C)Cn1c(-c2ccncc2)n[nH]c1=S	none
O=C(NC(=S)NCCN1CCOCC1)c1ccccc1Cl	MrgX1 antagonist -4.9 | MrgX1 ant reconf inactive | HEK293 Ca flux inactive | HEK293 Ca counter inactive | HEK293 Ca cntr2 inactive
CCN(CC(=O)Nc1ccc(NC(C)=O)cc1)C(=O)CCCc1nc2ccccc2c(=O)[nH]1	none
Cc1[nH]c(=O)nc(SCc2ccc(Cl)c(Cl)c2)c1C#N	MrgX1 antagonist -7.04 | MrgX1 ant reconf inactive | HEK293 Ca flux inactive | HEK293 Ca counter inactive | HEK293 Ca cntr2 inactive
